Screens as filed in PubChem.
Many of the other results were omitted from the sample, so hits are more common in it than they were.
UPR CHOP act: activators of apoptotic CHOP UPR arm, primary screen, cell-based, CHO-CHOP luciferase reporter, luminescence, uHTS. activation, % at 10 µM. AID 449763, 2010. UPR activation; percent of tunicamycin response over DMSO baseline. 330,000 compounds, 0.34% hits;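 active = at 10 µM dose, activation of 40% or more, normalized to positive control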;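 also: 100% = tunicamycin at 10 µg/mL and 0% = DMSO alone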
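System: CHO-CHOP luciferase reporter cell line | Buffer or medium: F12 medium containing 10% fetal bovine serum | Doses: One dose, 10 µM in 0.5% DMSO | Times: 6 h compound exposure at 37 °C after overnight seeding | Signal: Luciferase luminescence | Read-out: % activation vs tunicamycin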
FXN GAA850 act: FXN promoter activators, primary screen, cell-based, luciferase luminescence, HEK293 lucGAA850; HEK293 lucGAA850 FXN promoter luciferase reporter, 24 h; percent of 10 µM SAHA response; activation, % at 6 µM; 360,000 compounds, 0.56% hits;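 active = activation above the average of all compounds screened plus 3 SD, cutoff fixed separately per campaign, cut at about 7.5% in these data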;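 also: 0% = DMSO wells and 100% = 10 µM SAHA wells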
UPR XBP1 act: activators of adaptive XBP1 UPR arm, primary screen, cell-based, CHO-XBP1 luciferase reporter, luminescence, uHTS; IRE1-XBP1 UPR activation; percent of tunicamycin response, DMSO as zero; activation, % at 20 µM; 330,000 compounds, 0.33% hits; AID 463104, 2010;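 active = versus positive control, 20 µM dose yields 30% or more activation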;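 also: 100% = tunicamycin at 10 µg/mL and 0% = DMSO only wells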
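Material: IRE1-XBP1 luciferase reporter CHO line / Quantity: one thousand reporter cells per well / Buffer or medium: F12 with 10% serum / Compound: 20 µM single concentration, DMSO 1% / Times: 6 h treatment, 37 °C / Detection: Steady-Glo luciferase glow luminescence, 10 min after reagent addition / Benchmarks: tunicamycin high, DMSO low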
CHOP inh: inhibitors of CHOP promoter induction, primary screen, cell-based, unfolded protein response, luciferase reporter; 220,000 compounds, 3.8% hits; inhibition, % at 10 µM; CHO-K1 CHOP-promoter luciferase, tunicamycin-induced, 15-18 h;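 active = compounds that reduced the stress-induced luciferase reporter signal by more than about 70% of percent inhibition, limit read from the data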;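 also: 0% = tunicamycin plus vehicle and 100% = wells without tunicamycin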
* = called active by the depositor; / = not tested or not shown; ! = not active in a repeat.

SMILES | UPR CHOP act | FXN GAA850 act | UPR XBP1 act | CHOP inh
CCOC(=O)c1cc(C(=O)OCC)c2cc(Br)ccc2n1 | -0.6 | 2.7 | -2.4 | 87.6*
C[C@@H]1CN([C@@H](C)CO)C(=O)c2cc(Br)cnc2O[C@H]1CN(C)C(=O)Nc1ccccc1 | / | -1.7 | / | /
CSc1ccc(Cn2c(C)c(C(=O)NCCC#N)sc2=O)cc1 | / | 2.5 | / | /
O=C(CSc1ccc(Cl)cc1)Nc1cccc(-c2nc3ncccc3o2)c1 | 1.1 | 2.0 | 0.0 | 72.9*
Cc1ccc(S(=O)(=O)N2C[C@]3(O)C[C@@H]4C(=O)N(c5ccccc5)C(=O)[C@@H]4C[C@]3(OC(=O)NC3CCCC3)C2)cc1 | / | -0.1 | / | /
Fc1cccc2sc(Nc3nc4c(F)cccc4s3)nc12 | 4.5 | 2.5 | 1.3 | 87.8*
COc1ccc(-c2nnc(SCC(=O)Nc3cccc(Cl)c3)o2)cc1 | -4.9 | 4.2 | 1.8 | 88.6*
COc1ccc(C2CC(c3ccccc3)=NN2c2ccc(N)cc2)cc1 (centres undefined) | 2.6 | 4.3 | 1.1 | 90.7*
Cc1ccc(-n2nnnc2CNC(=O)C(=O)c2c[nH]c3ccccc23)cc1C | / | 0.7 | / | /
CC(/C=C/C(=O)c1ccc(C)cc1)=C\c1ccccc1 | 5.1 | 2.9 | -2.4 | 90.9*
COc1ccc(C(=O)c2cc(OC)c(OC)c(OC)c2)cc1OC | / | 0.8 | / | /
COc1ccc2c(c1)c1nc3ccccc3nc1n2CCn1c(=O)oc2ccccc21 | -2.0 | -0.1 | -1.6 | 95.2*
Cc1ccc(SCC(=O)Nc2ccc(-c3nnc(-c4ccco4)o3)cc2)cc1 | 2.7 | 3.6 | 4.0 | 75.5*
CCn1ccnc1CN(C)Cc1cn(-c2cccc(C)c2)nc1-c1cccc(F)c1 | 3.2 | 1.6 | -2.3 | 9.0
O=C(NCc1cc(Cl)cc(Cl)c1)c1ccc2nc([C@H]3C[C@H](O)[C@@H](CO)O3)[nH]c2c1 | / | -2.4 | / | /
Cc1cc(O)ccc1N/C=C(\C#N)c1nc2ccccc2o1 | 3.5 | 6.5 | 13.0 | 73.3*
Cc1cccc(OCCCC(=O)Nc2ccc(Br)cc2)c1 | -1.7 | 0.6 | 0.4 | 84.4*
Cc1oc2ccc(O)cc2c1C(=O)c1ccc(Cl)cc1 | 6.3 | 4.6 | 6.2 | 71.0*
COc1cc(S(=O)(=O)Nc2ccc(C)cc2)ccc1N=Cc1c(C)c(C#N)c(=O)n(C)c1O | 0.4 | 2.5 | 13.0 | 74.2*
COc1ccc(Cn2nc(-c3ccccc3)c(N3CCCCC3)cc2=O)cc1 | -2.8 | 6.7 | -0.6 | 74.0*
COc1cc(CN2CCN(S(=O)(=O)c3ccccc3)CC2)cc(OC)c1OC | 2.1 | 2.2 | -4.4 | /
CCCC(=O)NC(NC(=S)Nc1ccc(S(N)(=O)=O)cc1)C(Cl)(Cl)Cl (centres undefined) | 0.7 | -0.1 | 1.6 | -4.3
O=C(Nc1ccccc1N1CCOCC1)c1cccc(Oc2ccccc2)c1 | 2.8 | 1.5 | 0.8 | /
CC(C)S(=O)(=O)N1CCCC(c2cc(C(=O)Nc3ccc(F)c(Cl)c3)no2)C1 (centres undefined) | / | -0.3 | / | /
COCOCCn1cc(CN2CCS(=O)(=O)N(Cc3ccc(-c4ccc(F)cc4)cc3)C(CC(C)C)C2=O)nn1 (centres undefined) | / | 0.7 | / | /
SMILES | UPR CHOP act | FXN GAA850 act | UPR XBP1 act | CHOP inh
CC(Oc1ccc(Cl)cc1)C(=O)Nc1ccccc1N1CCOCC1 (centres undefined) | 0.7 | -2.9 | -5.0 | /
Cc1csc(SC(C)C(=O)Nc2ccc(S(=O)(=O)N3CCCC3)cc2)n1 (centres undefined) | -1.3 | -3.4 | -0.7 | 55.5
CCNC(=O)C1(C)CCCN(Cc2cccc3c(OC)cc(C(=O)OCC)cc23)C1 (centres undefined) | / | 1.4 | / | /
CN(C)/C=C1\C(=O)ON=C1c1ccccc1 | -2.2 | 0.3 | 5.0 | 19.7
Cc1csc(NC(=O)C2CC(=O)N(c3ccc4c(c3)OCCO4)C2)n1 (centres undefined) | 0.6 | -0.3 | -0.6 | /
CCOc1ccc(NC(=O)C2CCCN(S(=O)(=O)c3cccc4nsnc34)C2)cc1 (centres undefined) | -1.3 | -0.5 | -4.2 | 73.7*
COc1cc(S(=O)(=O)N2CCN(Cc3ccccc3)CC2)ccc1Br | -0.6 | 4.0 | -4.0 | 78.3*
CC(=O)n1cc(N(C(=O)CCl)c2ccc(Cl)cc2)c2ccccc21 | -8.4 | -2.7 | -8.0 | 107.2*
COc1cc(S(=O)(=O)NCCN2CCOCC2)c(OC)cc1Cl | -0.2 | -0.6 | 0.9 | 78.3*
CC(=O)NC(c1ccc(Cl)cc1)c1ccc2cccnc2c1O (centres undefined) | / | -8.6 | / | /
CCCSc1nc(N)c(C#N)c(-c2ccc(C)cc2)c1C#N | 2.9 | 0.8 | 1.9 | -36.9
Cc1cc(/C=C2\SC(=S)NC2=O)c(C)n1-c1ccc(O)cc1 | 5.8 | 1.0 | -0.7 | -37.8
